According to ChEMBL document CHEMBL4765234 (J Med Chem, 2016):
Calls of active or inactive are those of the source. No cut-off for these calls is given here.

Legend:
[1] = biological target: T1, Free fatty acid receptor 1 (Homo sapiens, UniProt O14842); experiment: Displacement of [3H]-TAK-875 from human recombinant full-length GPR40 expressed in human HEK293 cell membrane incubated for 2 hrs by solid scintillation counting method; type: cell membranes
[2] = biological target: T1, Free fatty acid receptor 1; experiment: Agonist activity at human recombinant full length GPR40 overexpressed in human HEK293 cells assessed as increase in intracellular calcium level measured over 3 mins by calcium 4 dye based FLIPR assay; type: functional, cell-based
How it was run: (§1)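 HEK293 cells overexpressing hGPR40 (25K/well) were cultured overnight in DMEM/F12 with 0.2% FBS and geneticin. Compound was tested at 40 μM–0.1 nM final (20-point, 1% DMSO), and FLIPR fluorescence was read over 3 min.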

[3] = biological target: T1, Free fatty acid receptor 1; experiment: Agonist activity at human recombinant full length GPR40 overexpressed in human HEK293 cells assessed as increase in intracellular calcium level measured over 3 mins by calcium 4 dye based FLIPR assay relative to 100 uM linoleic acid; type: functional, cell-based; details: filed as agonist; how it was run: as §1
[4] = biological target: T1, Free fatty acid receptor 1; experiment: Agonist activity at human recombinant full-length Prolink-tagged GPR40 fused with EA-tagged beta-arrestin expressed in human HEK293 cells assessed as induction of beta-arrestin recruitment measured after 90 mins by beta-galactosidase based PathHunter assay; type: cell-based
How it was run: (§2)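 PathHunter β-gal complementation. Cells were incubated overnight at 5000/well in medium with 1% heat-inactivated FBS. Compound was added as a 20-point 2-fold series from a top final of 100 μM (1% DMSO) for 90 min at 37 °C, followed by detection reagents and chemiluminescence read after 1 h at rt.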

[5] = biological target: T1, Free fatty acid receptor 1; experiment: Agonist activity at human recombinant full-length Prolink-tagged GPR40 fused with EA-tagged beta-arrestin expressed in human HEK293 cells assessed as induction of beta-arrestin recruitment measured after 90 mins by beta-galactosidase based PathHunter assay relative to control; type: cell-based; details: filed as agonist; how it was run: as §2
[6] = biological target: Free fatty acid receptor 1 (Mus musculus, UniProt Q76JU9); experiment: Agonist activity at Prolink-tagged mouse GPR40 fused with EA-tagged beta-arrestin expressed in human U2OS cells assessed as induction of beta-arrestin recruitment measured after 90 mins by beta-galactosidase based PathHunter assay; type: cell-based; how it was run: as §2
Chain of Free fatty acid receptor 1 (Mus musculus, UniProt Q76JU9) (Q76JU9 whole entry, the tested form may be a part): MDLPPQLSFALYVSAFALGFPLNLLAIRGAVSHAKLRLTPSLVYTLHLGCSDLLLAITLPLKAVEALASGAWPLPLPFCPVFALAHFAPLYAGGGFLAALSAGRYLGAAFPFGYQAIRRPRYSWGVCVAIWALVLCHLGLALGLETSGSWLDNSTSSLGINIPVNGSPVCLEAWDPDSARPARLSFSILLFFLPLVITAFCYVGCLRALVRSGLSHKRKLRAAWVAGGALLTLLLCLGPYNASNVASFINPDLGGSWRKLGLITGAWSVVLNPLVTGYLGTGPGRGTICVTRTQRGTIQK

[7] = biological target: Free fatty acid receptor 1 (Mus musculus) (UniProt Q76JU9); experiment: Agonist activity at Prolink-tagged mouse GPR40 fused with EA-tagged beta-arrestin expressed in human U2OS cells assessed as induction of beta-arrestin recruitment measured after 90 mins by beta-galactosidase based PathHunter assay relative to control; type: cell-based; details: filed as agonist; how it was run: as §2
Chain of Free fatty acid receptor 1 (Mus musculus) (Q76JU9 whole entry, the tested form may be a part): as above

[8] = biological target: Free fatty acid receptor 1 (Rattus norvegicus, UniProt Q8K3T4); experiment: Agonist activity at Prolink-tagged rat GPR40 fused with EA-tagged beta-arrestin expressed in human U2OS cells assessed as induction of beta-arrestin recruitment measured after 90 mins by beta-galactosidase based PathHunter assay; type: cell-based; how it was run: as §2
Chain of Free fatty acid receptor 1 (Rattus norvegicus, UniProt Q8K3T4) (Q8K3T4 whole entry, the tested form may be a part): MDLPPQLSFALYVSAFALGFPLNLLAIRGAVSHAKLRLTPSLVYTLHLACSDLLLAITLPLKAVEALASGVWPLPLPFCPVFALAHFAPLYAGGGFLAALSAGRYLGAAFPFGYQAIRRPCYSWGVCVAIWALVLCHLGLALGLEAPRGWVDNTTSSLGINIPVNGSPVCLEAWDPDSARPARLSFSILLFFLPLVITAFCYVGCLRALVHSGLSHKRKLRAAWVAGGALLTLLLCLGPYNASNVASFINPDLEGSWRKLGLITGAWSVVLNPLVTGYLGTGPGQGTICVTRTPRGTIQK

[9] = biological target: Free fatty acid receptor 1 (Rattus norvegicus) (UniProt Q8K3T4); experiment: Agonist activity at Prolink-tagged rat GPR40 fused with EA-tagged beta-arrestin expressed in human U2OS cells assessed as induction of beta-arrestin recruitment measured after 90 mins by beta-galactosidase based PathHunter assay relative to control; type: cell-based; details: filed as agonist; how it was run: as §2
Chain of Free fatty acid receptor 1 (Rattus norvegicus) (Q8K3T4 whole entry, the tested form may be a part): as above

[10] = biological target: T1, Free fatty acid receptor 1; experiment: Agonist activity at human recombinant full length GPR40 overexpressed in human HEK293 cells assessed as increase in inositol phosphate accumulation in presence of terbium cryptate-labeled anti IP1/d2-labelled IP1 measured after 120 mins by HTRF assay; type: functional, cell-based
How it was run: (§3)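 HEK293 hGPR40 cells (20K/well) were cultured overnight, washed, and held in IP1 stimulation buffer. IP-1 was measured by competitive HTRF immunoassay with terbium cryptate anti-IP1 mAb and d2-labelled IP1.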

[11] = biological target: T1, Free fatty acid receptor 1; experiment: Agonist activity at human recombinant full length GPR40 overexpressed in human HEK293 cells assessed as increase in inositol phosphate accumulation in presence of terbium cryptate-labeled anti IP1/d2-labelled IP1 measured after 120 mins by HTRF assay relative to AMG837; type: functional, cell-based; details: filed as agonist; how it was run: as §3
[12] = Protein binding in plasma (unknown origin) by equilibrium dialysis method; type: ADME, cell-free; details: human, read-out: PPB
How it was run: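 Plasma protein binding measured by equilibrium dialysis.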

[13] = biological target: T2, Peroxisome proliferator-activated receptor alpha (Homo sapiens) (UniProt Q07869); experiment: Displacement of [3H]-[…] from PPARalpha (unknown origin) expressed in baculovirus infected Sf9 insect cells upto 30 uM measured after 10 hrs by microbeta scintillation counting analysis; details: dose microM <=30, time 10.0 hrs
T2 sequence (whole entry): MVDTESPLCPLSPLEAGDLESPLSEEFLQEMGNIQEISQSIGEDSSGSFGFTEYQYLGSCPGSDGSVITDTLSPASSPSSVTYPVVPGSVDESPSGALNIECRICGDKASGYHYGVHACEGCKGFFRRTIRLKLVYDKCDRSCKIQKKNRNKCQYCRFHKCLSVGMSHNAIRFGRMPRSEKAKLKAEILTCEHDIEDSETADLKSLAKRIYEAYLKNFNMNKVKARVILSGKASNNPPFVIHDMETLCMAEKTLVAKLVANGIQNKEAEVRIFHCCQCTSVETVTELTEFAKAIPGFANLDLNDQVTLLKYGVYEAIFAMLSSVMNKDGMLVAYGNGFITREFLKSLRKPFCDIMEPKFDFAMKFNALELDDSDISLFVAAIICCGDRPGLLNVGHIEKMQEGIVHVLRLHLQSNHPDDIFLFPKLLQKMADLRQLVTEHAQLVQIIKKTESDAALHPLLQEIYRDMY
How it was run: (§4)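 Scintillation proximity assay. Sf9 lysates with baculovirus-expressed PPARα (0.3 μg), PPARδ (0.5 μg) or PPARγ (1.25 μg), each with RXRα, were bound via biotinylated DR2 oligo (0.126 nM) to streptavidin yttrium silicate beads. Buffer was HEPES pH 7.8 with KCl, MgCl2, DTT, CHAPS, 14% glycerol and salmon sperm DNA. A 3H reference agonist ligand was used, with 11 compound concentrations, for 10 h. Nonspecific binding was defined with 10000 nM unlabeled reference. Ki was derived from IC50.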

[14] = biological target: T3, Peroxisome proliferator-activated receptor delta (Homo sapiens) (UniProt Q03181); experiment: Displacement of [3H]-[…] from PPARdelta (unknown origin) expressed in baculovirus infected Sf9 insect cells upto 30 uM measured after 10 hrs by microbeta scintillation counting analysis; details: dose microM <=30, time 10.0 hrs; how it was run: as §4
T3 sequence (whole entry): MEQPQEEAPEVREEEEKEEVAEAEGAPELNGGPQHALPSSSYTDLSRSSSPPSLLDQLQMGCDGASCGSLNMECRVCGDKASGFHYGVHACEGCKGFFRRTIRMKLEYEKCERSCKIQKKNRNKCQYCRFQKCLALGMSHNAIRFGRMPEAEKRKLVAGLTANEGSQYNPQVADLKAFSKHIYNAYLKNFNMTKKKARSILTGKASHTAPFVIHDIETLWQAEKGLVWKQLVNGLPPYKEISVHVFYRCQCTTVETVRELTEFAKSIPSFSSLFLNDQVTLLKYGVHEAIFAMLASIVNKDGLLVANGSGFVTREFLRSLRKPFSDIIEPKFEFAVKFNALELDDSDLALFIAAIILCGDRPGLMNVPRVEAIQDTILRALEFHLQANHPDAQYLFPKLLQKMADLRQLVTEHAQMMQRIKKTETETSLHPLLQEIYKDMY

[15] = biological target: T4, Peroxisome proliferator-activated receptor gamma (Homo sapiens) (UniProt P37231); experiment: Displacement of [3H]-[…] from PPARgamma (unknown origin) expressed in baculovirus infected Sf9 insect cells upto 30 uM measured after 10 hrs by microbeta scintillation counting analysis; details: dose microM <=30, time 10.0 hrs; how it was run: as §4
T4 sequence (whole entry): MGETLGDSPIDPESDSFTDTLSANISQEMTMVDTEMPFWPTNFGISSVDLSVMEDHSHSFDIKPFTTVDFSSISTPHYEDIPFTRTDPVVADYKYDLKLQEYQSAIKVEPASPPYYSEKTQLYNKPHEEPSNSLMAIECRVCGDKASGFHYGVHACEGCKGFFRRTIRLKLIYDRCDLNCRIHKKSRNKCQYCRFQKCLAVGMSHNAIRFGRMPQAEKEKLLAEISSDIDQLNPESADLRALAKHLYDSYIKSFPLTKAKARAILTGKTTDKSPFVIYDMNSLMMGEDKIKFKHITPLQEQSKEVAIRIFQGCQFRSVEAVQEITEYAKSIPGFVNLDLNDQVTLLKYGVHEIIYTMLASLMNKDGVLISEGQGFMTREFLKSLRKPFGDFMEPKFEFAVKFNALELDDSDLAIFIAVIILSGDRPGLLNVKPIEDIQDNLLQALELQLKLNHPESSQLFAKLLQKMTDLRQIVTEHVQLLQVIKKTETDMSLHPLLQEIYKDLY

T1 sequence (O14842 whole entry): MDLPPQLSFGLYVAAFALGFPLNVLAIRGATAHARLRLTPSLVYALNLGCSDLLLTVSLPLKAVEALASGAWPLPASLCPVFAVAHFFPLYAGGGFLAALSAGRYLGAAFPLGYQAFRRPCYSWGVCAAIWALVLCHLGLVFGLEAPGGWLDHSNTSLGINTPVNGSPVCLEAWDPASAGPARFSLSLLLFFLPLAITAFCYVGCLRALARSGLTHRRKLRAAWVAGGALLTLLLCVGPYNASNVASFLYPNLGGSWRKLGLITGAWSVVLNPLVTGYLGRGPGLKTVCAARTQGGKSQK

Row | Compound | Ki [1] | EC50 [2] | Emax [3] | EC50 [4] | Emax [5] | EC50 [6] | Emax [7] | EC50 [8] | Emax [9] | EC50 [10] | Emax [11] | fraction unbound [12] | Activity [13] | Activity [14] | Activity [15]
1 | CC#C[C@@H](CC(=O)O)c1ccc(OCc2ccc(CN3CCC4(CC3)CC(=O)c3ccccc3O4)cc2)cc1 | 16 nM | 65 nM | 56% | 26 nM | 147% | 2.1 nM | 141% | 4.5 nM | 159% | 8.3 nM | 228% | < 0.01 | inactive | inactive | inactive
2 | CC#C[C@H](CC(=O)O)c1ccc(OCc2ccc(CN3CCC4(C=Cc5ccccc54)CC3)cc2)cc1 | 310 nM | 2800 nM | 46% | 540 nM | 95% | 60 nM | 100% | 120 nM | 101% | 360 nM | 166% | < 0.01 | inactive | inactive | inactive
3 | CC#C[C@@H](CC(=O)O)c1ccc(OCc2ccc(CN3CCC4(C=Cc5ccccc54)CC3)o2)cc1 | 20 nM | 1.6 nM | 59% | 62 nM | 121% | 2.1 nM | 121% | 4.2 nM | 117% | 22 nM | 127% | < 0.01 | inactive | inactive | inactive
4 | CC#C[C@@H](CC(=O)O)c1ccc(OCc2nc(C)c(CN3CCC4(C=Cc5ccccc54)CC3)s2)cc1 | 59 nM | 11 nM | 62% | 58 nM | 114% | 3.8 nM | 118% | 17 nM | 112% | 10 nM | 112% | < 0.01 | inactive | inactive | inactive
5 | CC#C[C@@H](CC(=O)O)c1ccc(OCc2ncc(CN3CCC4(C=Cc5ccccc54)CC3)s2)cc1 | 130 nM | 2.8 nM | 63% | 84 nM | 117% | 7.2 nM | 115% | 23 nM | 109% | 12 nM | 129% | < 0.01 | inactive | inactive | inactive
6 | CC#C[C@@H](CC(=O)O)c1ccc(OCc2ccc(CN3CCC4(CC3)CN(C)c3ccc(OC)cc34)cc2)cc1 | 29 nM | 130 nM | 49% | 100 nM | 129% | 11 nM | 144% | 18 nM | 145% | 23 nM | 311% | < 0.01 | inactive | inactive | inactive
7 | CC#C[C@@H](CC(=O)O)c1ccc(OCc2cnc(CN3CCC4(C=Cc5ccccc54)CC3)s2)cc1 | 120 nM | 4.4 nM | 62% | 170 nM | 114% | 3.8 nM | 127% | 11 nM | 114% | 5.2 nM | 129% | < 0.01 | inactive | inactive | inactive
8 | CC#C[C@@H](CC(=O)O)c1ccc(OCc2cc(C)c(CN3CCC4(C=Cc5ccccc54)CC3)s2)cc1 | 3.5 nM | 2.9 nM | 65% | 3.9 nM | 127% | 0.69 nM | 122% | 1.1 nM | 121% | 0.98 nM | 132% | < 0.01 | inactive | inactive | inactive
9 | CC#C[C@@H](CC(=O)O)c1ccc(OCc2ccc(CN3CCC4(C=Cc5ccccc54)CC3)cc2)cc1F | 13 nM | 18 nM | 60% | 36 nM | 118% | 5.6 nM | 120% | 16 nM | 115% | 14 nM | 156% | < 0.01 | inactive | inactive | inactive
10 | CC#C[C@@H](CC(=O)O)c1ccc(OCc2sc(CN3CCC4(C=Cc5ccccc54)CC3)nc2C)cc1 | 100 nM | 17 nM | 53% | 520 nM | 100% | 18 nM | 97% | 100 nM | 73% | 72 nM | 97% | < 0.01 | inactive | inactive | inactive
